Results: ChEMBL document CHEMBL2150944, “Antimalarial activity of pyrroloiminoquinones from the Australian marine sponge Zyzzya sp” (J Med Chem, 2012)
Structures can show the parent of a compound that is named as a salt. Activity calls are given as the source filed them. The rule behind the calls is not given here.

Columns and labels:
HCT-116 = test: Cytotoxicity against human HCT116 cells; format: functional, cell-based
XRS6 = test: Cytotoxicity against Chinese hamster Xrs-6 cells; format: cell-based; details: Cricetulus griseus
[1] = molecular target: DNA topoisomerase 2-alpha (Homo sapiens) (UniProt P11388); test: Inhibition of topoisomerase 2 by decatenation assay
Chain of DNA topoisomerase 2-alpha (Homo sapiens) (P11388 whole entry): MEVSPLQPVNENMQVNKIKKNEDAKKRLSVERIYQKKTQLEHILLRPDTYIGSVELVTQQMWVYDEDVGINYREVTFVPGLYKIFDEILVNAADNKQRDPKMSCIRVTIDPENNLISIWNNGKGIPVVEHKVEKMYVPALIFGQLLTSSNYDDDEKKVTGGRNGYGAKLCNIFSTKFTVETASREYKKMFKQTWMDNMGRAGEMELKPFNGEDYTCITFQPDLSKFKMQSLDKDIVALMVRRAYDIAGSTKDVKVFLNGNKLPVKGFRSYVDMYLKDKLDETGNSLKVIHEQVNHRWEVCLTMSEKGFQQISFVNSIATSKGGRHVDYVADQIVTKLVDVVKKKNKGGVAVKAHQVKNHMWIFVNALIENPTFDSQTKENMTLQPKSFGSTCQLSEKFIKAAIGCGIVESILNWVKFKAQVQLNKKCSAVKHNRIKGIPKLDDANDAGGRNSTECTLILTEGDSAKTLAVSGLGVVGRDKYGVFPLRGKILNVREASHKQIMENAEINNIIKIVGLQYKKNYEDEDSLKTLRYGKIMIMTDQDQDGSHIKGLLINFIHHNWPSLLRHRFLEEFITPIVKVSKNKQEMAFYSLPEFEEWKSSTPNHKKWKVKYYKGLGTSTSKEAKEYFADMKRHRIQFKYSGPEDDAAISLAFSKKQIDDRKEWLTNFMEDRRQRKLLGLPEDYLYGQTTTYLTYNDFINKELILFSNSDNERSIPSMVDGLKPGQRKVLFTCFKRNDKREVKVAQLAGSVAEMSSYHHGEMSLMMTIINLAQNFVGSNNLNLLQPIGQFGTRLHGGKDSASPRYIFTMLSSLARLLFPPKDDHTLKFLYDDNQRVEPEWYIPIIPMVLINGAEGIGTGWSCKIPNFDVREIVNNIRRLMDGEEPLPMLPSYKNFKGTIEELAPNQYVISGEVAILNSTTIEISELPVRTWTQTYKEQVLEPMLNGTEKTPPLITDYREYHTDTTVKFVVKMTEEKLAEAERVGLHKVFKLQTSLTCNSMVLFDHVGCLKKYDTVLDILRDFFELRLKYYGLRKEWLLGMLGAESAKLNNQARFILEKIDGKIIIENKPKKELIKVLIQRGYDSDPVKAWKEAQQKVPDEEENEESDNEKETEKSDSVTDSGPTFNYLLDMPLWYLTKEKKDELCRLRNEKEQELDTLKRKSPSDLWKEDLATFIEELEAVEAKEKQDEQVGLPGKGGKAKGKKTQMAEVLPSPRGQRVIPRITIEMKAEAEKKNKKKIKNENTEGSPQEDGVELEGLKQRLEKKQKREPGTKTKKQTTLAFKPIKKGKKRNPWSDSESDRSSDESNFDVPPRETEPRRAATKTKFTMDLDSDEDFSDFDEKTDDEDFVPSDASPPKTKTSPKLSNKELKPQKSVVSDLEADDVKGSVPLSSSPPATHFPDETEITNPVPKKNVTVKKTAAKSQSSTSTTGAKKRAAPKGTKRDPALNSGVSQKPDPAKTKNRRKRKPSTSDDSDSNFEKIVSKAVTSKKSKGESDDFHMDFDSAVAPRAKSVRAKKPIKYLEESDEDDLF

Plasmodium berghei [2] = test: Antimalarial activity against chloroquine-sensitive Plasmodium berghei ANKA infected in ip dosed Swiss albino mouse assessed as suppression of parasitemia measured on day 4 post infection by Giemsa staining; format: functional; details: 96 h
Plasmodium berghei [3] = test: Antimalarial activity against chloroquine-sensitive Plasmodium berghei ANKA infected in Swiss albino mouse assessed as suppression of parasitemia at 8 mg/kg/day, ip measured on day 4 post infection by Giemsa staining relative to control; format: functional; details: route intraperitoneal
Plasmodium falciparum [4] = test: Antimalarial activity against chloroquine-sensitive Plasmodium falciparum 3D7 assessed as growth inhibition after 72 hrs by DAPI staining; format: functional, organism-based; details: 3D7, 72 h
In short: (§1)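 P. falciparum 3D7 or Dd2 at 2% or 3% parasitemia, 0.3% hematocrit, exposed 72 h at 37 °C, 5% CO2. Staining with DAPI plus saponin and Triton X-100, 5 h at room temperature in the dark, then confocal imaging and automated counting of parasite spots. Percent inhibition is calculated against DMSO and 2 μM artemisinin controls.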

HEK293 = test: Cytotoxicity against human HEK293 cells assessed as growth inhibition after 72 hrs by Alamar blue assay; format: cell-based; details: HEK293, 72 h
In short: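 HEK293 adherent cells (3000/well) were incubated with compound for 72 h at 37 °C and 5% CO2. Medium was removed, then 10% Alamar Blue was added for 5−6 h. Fluorescence was read at ex 535/em 590 nm. Inhibition was normalised to DMSO and 10 μM puromycin controls. IC50 came from nonlinear variable-slope regression of % inhibition against log dose.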

Plasmodium falciparum [5] = test: Antimalarial activity against chloroquine-sensitive Plasmodium falciparum 3D7 trophozoite stage assessed as growth inhibition at 204 nM after 10 hrs by [3H]-hypoxanthine incorporation assay; format: functional, organism-based
In short: (§2)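 Synchronous 3D7 rings (~10−16 h post-invasion) or trophozoites (~24−30 h post-invasion), 0.5% parasitemia, 5% hematocrit, exposed 4, 6 or 10 h to compound or 0.04% DMSO vehicle. Cultures are washed, plated in triplicate with 0.5 μCi 3H-hypoxanthine, and incorporation is counted after ~48−72 h. Percent growth is relative to matched vehicle controls, from at least two independent experiments.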

Mus musculus [6] = test: Toxicity in Swiss albino mouse assessed as severe pallor upto 4 mg/kg/day, sc for 4 days; format: organism-based; set-up: route subcutaneous; details: in vivo, 96 h
In short: (§3)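 Healthy mice dosed subcutaneously daily for 4 consecutive days, compound in Tween 80/ethanol (7/3 v/v) diluted 10-fold in distilled water (~0.2 mL). Mice are assessed before and after dosing for weight loss >10%, ruffled coat, shaking, severe pallor, reduced activity and behaviour changes.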

[7] = Selectivity index, ratio of IC50 for human HEK293 cells to IC50 for chloroquine-resistant Plasmodium falciparum Dd2; format: toxicity, cell-based; details: read-out: Ratio IC50
[8] = Half life in mouse liver microsomes at 1 uM after 60 mins; format: ADME, Microsome
In short: (§4)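 1 μM compound incubated at 37 °C with human or mouse liver microsomes (0.4 mg/mL protein) in 0.1 M phosphate pH 7.4. Reaction started with an NADPH-regenerating system plus MgCl2 and quenched with ice-cold acetonitrile at time points up to 60 min. Parent loss is followed by LC−MS and fitted to exponential decay, giving half-life and in vitro CLint.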

Mus musculus [9] = test: Toxicity in Swiss albino mouse assessed as shaking upto 4 mg/kg/day, sc for 4 days; format: organism-based; set-up: route subcutaneous; details: in vivo, 96 h; in short: as §3
[10] = Selectivity index, ratio of IC50 for human HEK293 cells to IC50 for chloroquine-sensitive Plasmodium falciparum 3D7; format: toxicity, cell-based; details: read-out: Ratio IC50
Plasmodium berghei [11] = test: Antimalarial activity against chloroquine-sensitive Plasmodium berghei ANKA infected in Swiss albino mouse assessed as suppression of parasitemia at 4 mg/kg/day, ip measured on day 4 post infection by Giemsa staining; format: functional, organism-based
Plasmodium falciparum [12] = test: Antimalarial activity against chloroquine-sensitive Plasmodium falciparum 3D7 trophozoite stage assessed as growth inhibition at 408 nM after 10 hrs by [3H]-hypoxanthine incorporation assay; format: functional, organism-based; in short: as §2
Mus musculus [13] = test: Toxicity in Swiss albino mouse assessed as ruffled coat upto 4 mg/kg/day for 4 days; format: organism-based; details: in vivo, 96 h; in short: as §3
[14] = Intrinsic clearance in mouse liver microsomes assessed as per mg of protein at 1 uM after 60 mins; format: ADME, Microsome; details: read-out: CLH; in short: as §4
[15] = Intrinsic clearance in human liver microsomes assessed as per mg of protein at 1 uM after 60 mins; format: ADME, Microsome; details: read-out: CLH; in short: as §4
Mus musculus [16] = test: Toxicity in Swiss albino mouse assessed as reduced activity at 8 mg/kg/day, sc for 4 days; format: organism-based; set-up: route subcutaneous; details: in vivo, 96 h; in short: as §3
[17] = Half life in human liver microsomes at 1 uM after 60 mins; format: ADME, Microsome; in short: as §4
Plasmodium falciparum [18] = test: Antimalarial activity against chloroquine-sensitive Plasmodium falciparum 3D7 ring stage assessed as growth inhibition at 204 nM after 10 hrs by [3H]-hypoxanthine incorporation assay; format: functional, organism-based; in short: as §2
Mus musculus [19] = test: Toxicity in Swiss albino mouse assessed as body weight loss > 10 % at 8 mg/kg/day, sc for 4 days; format: organism-based; set-up: route subcutaneous; details: in vivo, 96 h; in short: as §3
Plasmodium falciparum [20] = test: Antimalarial activity against chloroquine-resistant Plasmodium falciparum Dd2 assessed as growth inhibition after 72 hrs by DAPI staining; format: functional, organism-based; details: Dd2, 72 h; in short: as §1
Mus musculus [21] = test: Toxicity in Swiss albino mouse assessed as behaviour changes upto 4 mg/kg/day, sc for 4 days; format: organism-based; set-up: route subcutaneous; details: in vivo, 96 h; in short: as §3
[22] = Plasma concentration in Swiss mouse at 8 mg/kg, sc administered as solution measured 1 hr post dose; format: ADME, organism-based; set-up: dose 8 mg/kg, route subcutaneous
In short: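 Nonfasted male Swiss outbred mice (26−34 g), nominal 8 mg/kg subcutaneous into the dorsal skinfold in saline vehicle with 5−7% DMSO. Blood is drawn by cardiac puncture under isoflurane at 0.25, 1 or 4 h (n = 2 per time point) into stabilizer. Plasma is precipitated with acetonitrile and quantified by UPLC−MS against standards in blank mouse plasma.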

Mus musculus [23] = test: Toxicity in Swiss albino mouse assessed as ruffled coat at 8 mg/kg/day for 4 days; format: organism-based; details: in vivo, 96 h; in short: as §3
Plasmodium falciparum [24] = test: Antimalarial activity against chloroquine-sensitive Plasmodium falciparum 3D7 ring stage assessed as growth inhibition at 408 nM after 10 hrs by [3H]-hypoxanthine incorporation assay; format: functional, organism-based; in short: as §2
Mus musculus [25] = test: Toxicity in Swiss albino mouse assessed as body weight loss > 10 % upto 4 mg/kg/day, sc for 4 days; format: organism-based; set-up: route subcutaneous; details: in vivo, 96 h; in short: as §3
Mus musculus [26] = test: Toxicity in Swiss albino mouse assessed as reduced activity upto 4 mg/kg/day, sc for 4 days; format: organism-based; set-up: route subcutaneous; details: in vivo, 96 h; in short: as §3

With `O=C1C(NCCc2ccc(O)cc2)=CC2=NCCc3c[nH]c1c32` [MAKALUVAMINE D] the IC50 (HCT-116) was > 170 nM and the IC50 (XRS6) was 80 nM.

In the case of `O=C1C(NC2Cc3cc(Br)c(O)cc3S2)=CC2=NCCc3c[nH]c1c32` (stereo unspecified) [MAKALUVAMINE F], the IC50 (HCT-116) is reported as > 170 nM, the IC90 [1] is reported as 25 µM and the IC50 (XRS6) is reported as 80 nM.

`CCN(CC)CCCC(C)Nc1ccnc2cc(Cl)ccc12` (stereo unspecified) [CHLOROQUINE] gave an ED50 (Plasmodium berghei [2]) of 1.9 mg/kg/day and an Activity (Plasmodium berghei [3]) of 35%.

For `C[N+]1=C2C=C(NCCc3ccc(O)cc3)C(=O)c3[nH]cc(c32)CC1.O=C([O-])C(F)(F)F` [MAKALUVAMINE J TFA SALT], the IC50 (Plasmodium falciparum [4]) was 25 nM, the IC50 (HEK293) was 1200 nM and the “growth inhibition (GI)” value (Plasmodium falciparum [5]) was “Active”. The Activity (Mus musculus [6]) was “Non-toxic”, the selectivity ratio [7] was 54 and the half-life at 1 µM [8] was 42 min. For the same compound, the Activity (Mus musculus [9]) was “Non-toxic”, the selectivity ratio [10] was 48 and the Activity (Plasmodium berghei [11]) was “inactive”. The “growth inhibition (GI)” value (Plasmodium falciparum [12]) was “Active”, the Activity (Mus musculus [13]) was “Non-toxic” and the microsomal CLint at 1 µM [14] was 41 µL/min/mg. The microsomal CLint at 1 µM [15] was < 5 µL/min/mg, the Activity (Mus musculus [16]) was “Toxic” and the half-life at 1 µM [17] was > 350 min. The “growth inhibition (GI)” value (Plasmodium falciparum [18]) was “Active”, the Activity (Mus musculus [19]) was “Toxic” and the IC50 (Plasmodium falciparum [20]) was 22 nM. For the same compound, the Activity (Mus musculus [21]) was “Non-toxic”, the concentration at 1 h [22] was 1700 nM and the Activity (Mus musculus [23]) was “Toxic”. The “growth inhibition (GI)” value (Plasmodium falciparum [24]) was “Active”, the Activity (Mus musculus [25]) was “Non-toxic” and the Activity (Mus musculus [26]) was “Non-toxic”.

For `CN1CCc2c[nH]c3c2C1=CC(=O)C3=O` [DAMIRONES B], the IC50 (Plasmodium falciparum [4]) was 12200 nM, the IC50 (HEK293) was > 120000 nM and the selectivity ratio [7] was > 32. The selectivity ratio [10] was > 10 and the IC50 (Plasmodium falciparum [20]) was 3800 nM.

With `Cn1cc2c3c1C(=O)C(NCCc1ccc(O)cc1)=CC3=NCC2` [MAKALUVAMINE K TFA SALT] the IC50 (Plasmodium falciparum [4]) was 396 nM, the IC50 (HEK293) was 1100 nM and the selectivity ratio [7] was 4. The selectivity ratio [10] was 3 and the IC50 (Plasmodium falciparum [20]) was 300 nM.

`C[N+]1=C2C=C(N/C=C/c3ccc(O)cc3)C(=O)c3[nH]cc(c32)CC1` [MAKALUVAMINE L] showed an IC50 (Plasmodium falciparum [4]) of 40 nM, an IC50 (HEK293) of 1400 nM and a selectivity ratio [7] of 66. The selectivity ratio [10] was 35 and the IC50 (Plasmodium falciparum [20]) was 21 nM.

With `CN1CCc2cn(C)c3c2C1=CC(=O)C3=O` [DAMIRONES A] the IC50 (Plasmodium falciparum [4]) was 1880 nM, the IC50 (HEK293) was > 120000 nM and the selectivity ratio [7] was > 333. For the same compound, the selectivity ratio [10] was > 63 and the IC50 (Plasmodium falciparum [20]) was 360 nM.
